From ChEMBL document CHEMBL4680134, “Structural optimization of natural product nordihydroguaretic acid to discover novel analogues as AcrB inhibitors” (Eur J Med Chem, 2020)

Experiments:
[1] = molecular target: T1, Multidrug efflux pump subunit AcrB (Escherichia coli (strain K12)) (UniProt P31224); assay: Inhibition of AcrB in Escherichia coli BW25113 assessed as potentiation of levofloxacin induced antibacterial activity by measuring levofloxacin MIC at 32 ug/ml measured after 18 hrs by checkerboard titration method (reference value: 0.06 ug/ml); details: dose 32.0 µg/ml
T1 sequence (whole entry): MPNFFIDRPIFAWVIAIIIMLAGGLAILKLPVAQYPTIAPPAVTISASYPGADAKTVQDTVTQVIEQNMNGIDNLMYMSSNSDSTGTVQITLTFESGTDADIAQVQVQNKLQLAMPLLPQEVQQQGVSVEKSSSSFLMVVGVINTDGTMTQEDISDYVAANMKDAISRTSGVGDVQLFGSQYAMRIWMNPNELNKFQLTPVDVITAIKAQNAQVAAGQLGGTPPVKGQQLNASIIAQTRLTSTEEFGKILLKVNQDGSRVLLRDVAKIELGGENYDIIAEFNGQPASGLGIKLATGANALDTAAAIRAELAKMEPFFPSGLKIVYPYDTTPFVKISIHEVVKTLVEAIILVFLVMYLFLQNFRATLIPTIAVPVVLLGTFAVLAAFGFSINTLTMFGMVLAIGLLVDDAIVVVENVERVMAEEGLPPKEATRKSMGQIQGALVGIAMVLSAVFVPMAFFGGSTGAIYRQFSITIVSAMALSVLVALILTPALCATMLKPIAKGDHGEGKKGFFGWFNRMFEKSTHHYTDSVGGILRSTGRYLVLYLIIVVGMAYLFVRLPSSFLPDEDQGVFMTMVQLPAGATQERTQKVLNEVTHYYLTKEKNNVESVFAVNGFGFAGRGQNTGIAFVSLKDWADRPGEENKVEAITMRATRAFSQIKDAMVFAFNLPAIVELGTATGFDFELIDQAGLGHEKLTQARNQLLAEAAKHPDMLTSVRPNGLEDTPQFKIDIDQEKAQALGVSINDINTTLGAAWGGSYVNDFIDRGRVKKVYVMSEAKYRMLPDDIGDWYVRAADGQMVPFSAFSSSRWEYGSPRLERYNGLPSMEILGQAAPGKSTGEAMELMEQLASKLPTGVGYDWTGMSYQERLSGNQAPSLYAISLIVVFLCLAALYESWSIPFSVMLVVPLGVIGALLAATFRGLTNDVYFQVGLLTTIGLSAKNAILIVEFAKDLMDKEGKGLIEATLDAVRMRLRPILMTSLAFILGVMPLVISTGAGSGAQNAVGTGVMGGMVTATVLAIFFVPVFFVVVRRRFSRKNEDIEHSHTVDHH

[2] = molecular target: T1, Multidrug efflux pump subunit AcrB (Escherichia coli (strain K12)); assay: Inhibition of AcrB in Escherichia coli BW25113 assessed as potentiation of erythromycin induced antibacterial activity by measuring erythromycin MIC at 128 ug/ml measured after 18 hrs by checkerboard titration method (reference value: 64 ug/ml); details: dose 128.0 µg/ml
[3] = molecular target: T1, Multidrug efflux pump subunit AcrB (Escherichia coli (strain K12)); assay: Inhibition of AcrB in Escherichia coli BW25113 assessed as potentiation of rifampicin induced antibacterial activity by measuring rifampicin MIC at 64 ug/ml measured after 18 hrs by checkerboard titration method (reference value: 16 ug/ml); details: dose 64.0 µg/ml
[4] = molecular target: T1, Multidrug efflux pump subunit AcrB (Escherichia coli (strain K12)); assay: Inhibition of AcrB in Escherichia coli BW25113 assessed as potentiation of erythromycin induced antibacterial activity by measuring erythromycin MIC at 16 ug/ml measured after 18 hrs by checkerboard titration method (reference value: 64 ug/ml); details: dose 16.0 µg/ml
[5] = molecular target: T1, Multidrug efflux pump subunit AcrB (Escherichia coli (strain K12)); assay: Inhibition of AcrB in Escherichia coli BW25113 assessed as potentiation of chloramphenicol induced antibacterial activity by measuring chloramphenicol MIC at 64 ug/ml measured after 18 hrs by checkerboard titration method (reference value: 8 ug/ml); details: dose 64.0 µg/ml
[6] = molecular target: T1, Multidrug efflux pump subunit AcrB (Escherichia coli (strain K12)); assay: Inhibition of AcrB in Escherichia coli BW25113 assessed as potentiation of erythromycin induced antibacterial activity by measuring erythromycin MIC at 32 ug/ml measured after 18 hrs by checkerboard titration method (reference value: 64 ug/ml); details: dose 32.0 µg/ml
[7] = molecular target: T1, Multidrug efflux pump subunit AcrB (Escherichia coli (strain K12)); assay: Inhibition of AcrB in Escherichia coli BW25113 assessed as potentiation of levofloxacin induced antibacterial activity by measuring levofloxacin MIC at 128 ug/ml measured after 18 hrs by checkerboard titration method (reference value: 0.06 ug/ml); details: dose 128.0 µg/ml
[8] = molecular target: T1, Multidrug efflux pump subunit AcrB (Escherichia coli (strain K12)); assay: Inhibition of AcrB in Escherichia coli BW25113 assessed as potentiation of chloramphenicol induced antibacterial activity by measuring chloramphenicol MIC at 16 ug/ml measured after 18 hrs by checkerboard titration method (reference value: 8 ug/ml); details: dose 16.0 µg/ml
Cell membrane = assay: Induction of outer membrane permeabilization in wild type Escherichia coli BW25113 assessed as increase in nitrocefin hydrolysis at 128 ug/ml by spectrophotometry analysis; details: dose 128 µg/ml
How it was run: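 Outer-membrane permeability: intact E. coli treated with 10 µM CCCP to block nitrocefin efflux, then exposed to compound. Nitrocefin hydrolysis by periplasmic β-lactamase followed as increasing absorbance at 490 nm over time. Polymyxin B as permeabilizer control, untreated cells as baseline. Duplicate experiments on different days.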

[9] = molecular target: T1, Multidrug efflux pump subunit AcrB (Escherichia coli (strain K12)); assay: Inhibition of AcrB in Escherichia coli BW25113 assessed as potentiation of chloramphenicol induced antibacterial activity by measuring chloramphenicol MIC at 128 ug/ml measured after 18 hrs by checkerboard titration method (reference value: 8 ug/ml); details: dose 128.0 µg/ml
[10] = Growth inhibition of Escherichia coli harboring AcrB deletion mutant at 64 ug/ml after 18 hrs by broth microdilution assay; details: dose 64 µg/ml
How it was run: (§1)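 MIC determined by 96-well broth microdilution in E. coli BW25113 expressing AcrB ((+)AcrB) and an isogenic acrB-deleted strain ((-)AcrB). Used to set the compound concentrations for synergy testing that produce no direct antibacterial effect.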

[11] = molecular target: T1, Multidrug efflux pump subunit AcrB (Escherichia coli (strain K12)); assay: Inhibition of AcrB in Escherichia coli BW25113 assessed as potentiation of tetraphenylphosphonium induced antibacterial activity by measuring tetraphenylphosphonium MIC at 16 ug/ml measured after 18 hrs by checkerboard titration method (reference value: 1024 ug/ml); details: dose 16.0 µg/ml
[12] = molecular target: T1, Multidrug efflux pump subunit AcrB (Escherichia coli (strain K12)); assay: Inhibition of AcrB in Escherichia coli BW25113 assessed as potentiation of chloramphenicol induced antibacterial activity by measuring chloramphenicol MIC at 32 ug/ml measured after 18 hrs by checkerboard titration method (reference value: 8 ug/ml); details: dose 32.0 µg/ml
[13] = molecular target: T1, Multidrug efflux pump subunit AcrB (Escherichia coli (strain K12)); assay: Inhibition of AcrB in Escherichia coli BW25113 assessed as potentiation of levofloxacin induced antibacterial activity by measuring levofloxacin MIC at 64 ug/ml measured after 18 hrs by checkerboard titration method (reference value: 0.06 ug/ml); details: dose 64.0 µg/ml
[14] = molecular target: T1, Multidrug efflux pump subunit AcrB (Escherichia coli (strain K12)); assay: Inhibition of AcrB in Escherichia coli BW25113 assessed as potentiation of tetraphenylphosphonium induced antibacterial activity by measuring tetraphenylphosphonium MIC at 32 ug/ml measured after 18 hrs by checkerboard titration method (reference value: 1024 ug/ml); details: dose 32.0 µg/ml
[15] = Growth inhibition of Escherichia coli BW25113 expressing AcrB at 512 ug/ml after 18 hrs by broth microdilution assay; details: dose 512 µg/ml; how it was run: as §1

Compound	MIC [1]	MIC [2]	MIC [3]	MIC [4]	MIC [5]	MIC [6]	MIC [7]	MIC [8]	Activity (Cell membrane)	MIC [9]	growth inhibition (GI) [10]	MIC [11]	MIC [12]	MIC [13]	MIC [14]	growth inhibition (GI) [15]
Oc1ccc(CCCCc2ccc(Cl)cc2)cc1O	0.06 µg/mL	64 µg/mL	16 µg/mL	64 µg/mL	16 µg/mL	64 µg/mL	0.06 µg/mL	16 µg/mL	Toxic	16 µg/mL	Non-Toxic	1020 µg/mL	16 µg/mL	0.06 µg/mL	1020 µg/mL	Non-Toxic
Oc1ccc(CCCCCCCc2ccc(O)c(O)c2)cc1O	0.06 µg/mL	64 µg/mL	16 µg/mL	64 µg/mL	8 µg/mL	64 µg/mL	0.06 µg/mL	8 µg/mL	Non-Toxic	8 µg/mL	Non-Toxic	1020 µg/mL	8 µg/mL	0.06 µg/mL	512 µg/mL	Non-Toxic
Oc1ccc(CCCCc2ccc(Br)cc2)cc1O	0.06 µg/mL	64 µg/mL	16 µg/mL	64 µg/mL	8 µg/mL	64 µg/mL	0.06 µg/mL	8 µg/mL	Toxic	8 µg/mL	Non-Toxic	1020 µg/mL	8 µg/mL	0.06 µg/mL	1020 µg/mL	Non-Toxic
Oc1ccc(CCCCc2ccccc2O)cc1O	0.06 µg/mL	64 µg/mL	16 µg/mL	64 µg/mL	4 µg/mL	64 µg/mL	0.06 µg/mL	8 µg/mL	Non-Toxic	4 µg/mL	Non-Toxic	512 µg/mL	4 µg/mL	0.06 µg/mL	512 µg/mL	Non-Toxic
Oc1ccc(CCCCc2cc3cccc4ccc5cccc2c5c43)cc1O	0.06 µg/mL	32 µg/mL	16 µg/mL	64 µg/mL	8 µg/mL	64 µg/mL	0.06 µg/mL	8 µg/mL	Non-Toxic	4 µg/mL	Non-Toxic	512 µg/mL	8 µg/mL	0.06 µg/mL	512 µg/mL	Non-Toxic
O=C(NCCc1ccc(O)c(O)c1)c1cc(O)c(O)c(O)c1	0.03 µg/mL	16 µg/mL	16 µg/mL	32 µg/mL	4 µg/mL	32 µg/mL	0.03 µg/mL	4 µg/mL	Non-Toxic	2 µg/mL	Non-Toxic	1020 µg/mL	4 µg/mL	0.03 µg/mL	512 µg/mL	Non-Toxic
Nc1ccccc1C(=O)NCCc1ccc(O)c(O)c1	0.06 µg/mL	32 µg/mL	16 µg/mL	64 µg/mL	4 µg/mL	64 µg/mL	0.06 µg/mL	8 µg/mL	Non-Toxic	4 µg/mL	Non-Toxic	1020 µg/mL	8 µg/mL	0.06 µg/mL	1020 µg/mL	Non-Toxic
